Data taken from ChEMBL document CHEMBL1143773, “Synthesis and studies on antidepressant and anticonvulsant activities of some 3-(2-furyl)-pyrazoline derivatives” (Eur J Med Chem, 2007).
Active and inactive are the calls of the source. The calls are words filed in the database; no cut-off is given here.

Legend:
Mus musculus [1] = assay: Neurotoxicity in Albino mouse at 30 mg/kg, ip after 4 hrs by RotaRod test; format: toxicity, organism-based; parameters: dose 30 mg/kg, route intraperitoneal; conditions: in vivo
Summary of the method: (§1)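 Phase I protocol of the NINCDS antiepileptic drug development programme in albino mice, covering MES, subcutaneous pentylenetetrazole (metrazol) and rotarod neurotoxicity. Doses were 30, 100 and 300 mg/kg, read at 1/2 h and 4 h. One animal per dose and time point, scored as 0/1 (no activity) or 1/1 (noticeable activity).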

Mus musculus [2] = assay: Neurotoxicity in Albino mouse at 100 mg/kg, ip after 4 hrs by RotaRod test; format: toxicity, organism-based; parameters: dose 100 mg/kg, route intraperitoneal; conditions: in vivo; summary of the method: as §1
Mus musculus [3] = assay: Neurotoxicity in Albino mouse at 300 mg/kg, ip after 4 hrs by RotaRod test; format: toxicity, organism-based; parameters: dose 300 mg/kg, route intraperitoneal; conditions: in vivo; summary of the method: as §1
Mus musculus [4] = assay: Anticonvulsant activity against metrazole-induced seizures in Albino mouse at 100 mg/kg, ip after 30 mins by scMet assay; format: functional, organism-based; parameters: dose 100 mg/kg; summary of the method: as §1
Mus musculus [5] = assay: Antidepressant activity in Albino mouse assessed as duration of immobility at 10 mg/kg, ip by forced-swimming test; format: functional; conditions: route intraperitoneal
Summary of the method: (§2)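 Porsolt forced-swim test in albino mice. Drug given ip at 0.5 ml/20 g body weight, 1 h before testing. Controls received 1% aqueous Tween 80. Each mouse was placed singly in a water-filled Plexiglas cylinder for 6 min. Immobility (floating upright with only slight movements to stay afloat) was timed over the last 4 min.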

Mus musculus [6] = assay: Antidepressant activity in Albino mouse assessed as duration of immobility at 10 mg/kg, ip by forced-swimming test relative to control; format: functional; conditions: route intraperitoneal; summary of the method: as §2
Mus musculus [7] = assay: Anticonvulsant activity in Albino mouse by MES test at 30mg/kg, ip after 30 mins; format: functional, organism-based; summary of the method: as §1
Mus musculus [8] = assay: Anticonvulsant activity in Albino mouse by MES test at 100 mg/kg, ip after 30 mins; format: functional, organism-based; parameters: dose 100 mg/kg; summary of the method: as §1
Mus musculus [9] = assay: Anticonvulsant activity in Albino mouse by MES test at 300 mg/kg, ip after 30 mins; format: functional, organism-based; parameters: dose 300 mg/kg; summary of the method: as §1
Mus musculus [10] = assay: Anticonvulsant activity against metrazole-induced seizures in Albino mouse at 30 mg/kg, ip after 30 mins by scMet assay; format: functional, organism-based; parameters: dose 30 mg/kg; summary of the method: as §1
Mus musculus [11] = assay: Anticonvulsant activity against metrazole-induced seizures in Albino mouse at 300 mg/kg, ip after 30 mins by scMet assay; format: functional, organism-based; parameters: dose 300 mg/kg; summary of the method: as §1
Mus musculus [12] = assay: Anticonvulsant activity in Albino mouse at 30 mg/kg, ip after 4 hrs by MES test; format: functional, organism-based; parameters: dose 30 mg/kg; summary of the method: as §1
Mus musculus [13] = assay: Anticonvulsant activity in Albino mouse at 100 mg/kg, ip after 4 hrs by MES test; format: functional, organism-based; parameters: dose 100 mg/kg; summary of the method: as §1
Mus musculus [14] = assay: Anticonvulsant activity in Albino mouse at 300 mg/kg, ip after 4 hrs by MES test; format: functional, organism-based; parameters: dose 300 mg/kg; summary of the method: as §1
Mus musculus [15] = assay: Anticonvulsant activity against metrazole-induced seizures in Albino mouse at 30 mg/kg, ip after 4 hrs by scMet; format: functional, organism-based; parameters: dose 30 mg/kg; summary of the method: as §1
Mus musculus [16] = assay: Anticonvulsant activity against metrazole-induced seizures in Albino mouse at 100 mg/kg, ip after 4 hrs by scMet assay; format: functional, organism-based; parameters: dose 100 mg/kg; summary of the method: as §1
Mus musculus [17] = assay: Anticonvulsant activity against metrazole-induced seizures in Albino mouse at 300 mg/kg, ip after 4 hrs by scMet assay; format: functional, organism-based; parameters: dose 300 mg/kg; summary of the method: as §1
Mus musculus [18] = assay: Neurotoxicity in Albino mouse at 30 mg/kg, ip after 30 mins by RotaRod test; format: toxicity, organism-based; parameters: dose 30 mg/kg, route intraperitoneal; conditions: in vivo, 0.5 h; summary of the method: as §1
Mus musculus [19] = assay: Neurotoxicity in Albino mouse at 100 mg/kg, ip after 30 mins by RotaRod test; format: toxicity, organism-based; parameters: dose 100 mg/kg, route intraperitoneal; conditions: in vivo, 0.5 h; summary of the method: as §1
Mus musculus [20] = assay: Neurotoxicity in Albino mouse at 300 mg/kg, ip after 30 mins by RotaRod test; format: toxicity, organism-based; parameters: dose 300 mg/kg, route intraperitoneal; conditions: in vivo, 0.5 h; summary of the method: as §1

C=CCNC(=S)N1N=C(c2ccco2)CC1c1ccccc1 (stereo not given)
Activity (Mus musculus [1]): Not Active | Activity (Mus musculus [2]): Not Active | Activity (Mus musculus [3]): Not Active | Activity (Mus musculus [4]): inactive | Activity (Mus musculus [5]): 190 s | Activity (Mus musculus [6]): -9.52% | Activity (Mus musculus [7]): inactive | Activity (Mus musculus [8]): Active | Activity (Mus musculus [9]): Active | Activity (Mus musculus [10]): inactive | Activity (Mus musculus [11]): inactive | Activity (Mus musculus [12]): inactive | Activity (Mus musculus [13]): inactive | Activity (Mus musculus [14]): inactive | Activity (Mus musculus [15]): inactive | Activity (Mus musculus [16]): inactive | Activity (Mus musculus [17]): inactive | Activity (Mus musculus [18]): Not Active | Activity (Mus musculus [19]): Not Active | Activity (Mus musculus [20]): Not Active
